Values after ≈ are worked out from the molar mass of the structure shown. Active and inactive are the calls of the source. The calls are words filed in the database; no cut-off is given here.
Key:
[1] = Cytotoxicity against human Huh7D12 cells assessed as cell growth inhibition; type: functional, cell-based; conditions: Huh-7D12
[2] = Cytotoxicity against human NCI-H2 cells assessed as cell growth inhibition; type: functional, cell-based
How it was run: (§1)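 Inhibition of proliferation tested on a panel of human lines: Huh7D12 (differentiated hepatocellular carcinoma), Caco 2 (differentiating colorectal adenocarcinoma), MDA-MB-231 (breast carcinoma), HCT-116 (actively proliferating colorectal carcinoma), PC3 (prostate carcinoma) and NCI-H2 (lung carcinoma). Diploid skin fibroblasts served as the normal control line. Result reported as IC50.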

[3] = tested on: MDA-MB-231; assay: Cytotoxicity against human MDA-MB-231 cells assessed as cell growth inhibition; type: functional, cell-based
[4] = tested on: B16; assay: Cytotoxicity against mouse B16 cells assessed as cell growth inhibition incubated for 72 hrs by MTT assay; type: functional, cell-based; conditions: B16, 72 h
[5] = tested on: Fibroblast; assay: Cytotoxicity against human Fibroblasts assessed as cell growth inhibition; type: cell-based; how it was run: as §1
[6] = tested on: HaCaT; assay: Cytotoxicity against human HaCaT cells assessed as cell growth inhibition incubated for 72 hrs by MTT assay; type: functional, cell-based
[7] = tested on: Caco-2; assay: Cytotoxicity against human Caco2 cells assessed as cell growth inhibition; type: functional, cell-based
[8] = tested on: HCT-116; assay: Cytotoxicity against human HCT116 cells assessed as cell growth inhibition; type: functional, cell-based; how it was run: as §1
[9] = tested on: PC-3; assay: Cytotoxicity against human PC3 cells assessed as cell growth inhibition; type: functional, cell-based; how it was run: as §1
[10] = Antioxidant activity assessed as DPPH radical scavenging activity after 5 mins by spectrophotometric analysis; type: functional
[11] = Antioxidant activity assessed as superoxide anion radical scavenging activity after 5 mins by spectrophotometric analysis; type: functional
How it was run: (§2)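 Nonenzymatic superoxide scavenging read in 96-well plates. Final mixture: NADH 78 μM, NBT 50 μM, PMS 10 μM, test compound at 350, 116, 39 and 13 μM. Reagents in 16 mM Tris-HCl pH 8, compounds in DMSO. After 5 min at room temperature, absorbance at 560 nm against a no-PMS blank. IC50 taken from steady-state percent inhibition per dilution. Ascorbic acid as positive control. Triplicates averaged.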

[12] = Antioxidant activity after 5 mins by NBT assay; type: functional; how it was run: as §2

| Compound | IC50 [1] [nM] | IC50 [2] [nM] | IC50 [3] [nM] | IC50 [4] [nM] | IC50 [5] [nM] | IC50 [6] [nM] | IC50 [7] [nM] | IC50 [8] [nM] | IC50 [9] [nM] | IC50 [10] | inhibition [11] | IC50 [12] [nM] | IC50 [11] [nM] |
| --- | --- | --- | --- | --- | --- | --- | --- | --- | --- | --- | --- | --- | --- |
| COc1cccc2c1C(=O)c1c(O)c3c(c(O)c1C2=O)C[C@@](O)(C(=O)CO)C[C@@H]3O[C@H]1C[C@H](N)[C@H](O)[C@H](C)O1 [DOXORUBICIN] | 60 | 40 | 30 | 430 | 40 | 530 | 30 | 80 | 90 |  |  |  |  |
| COC1=CC(=O)c2c(O)c3c(c(O)c2C1=O)[C@@H](OC)[C@H](C)OC3=O |  |  |  |  |  |  |  |  |  | Not Active | Active | 6100 |  |
| COC1=CC(=O)c2c(O)c3c(c(O)c2C1=O)[C@@H]1O[C@@H](C)C[C@@H]1OC3=O |  |  |  | > 10000 |  | > 10000 |  |  |  | Not Active |  | 49900 | 50000 |
| CC(=O)O[C@H]1C(=O)[C@@]2(C)[C@H]([C@H](OC(=O)c3ccccc3)[C@]3(O)C[C@H](OC(=O)[C@H](O)[C@@H](NC(=O)c4ccccc4)c4ccccc4)C(C)=C1C3(C)C)[C@]1(OC(C)=O)CO[C@@H]1C[C@@H]2O [PACLITAXEL] | 8 | 20 | 21 |  | > 250 |  | 14 | 3 | 4 |  |  |  |  |
| O=C(O)c1cc(O)c(O)c(O)c1 [GALLIC ACID] |  |  |  |  |  |  |  |  |  | 7.2 µg/mL (≈ 42.3 µM) |  |  |  |
| CC[C@H](CO)Nc1nc(NCc2ccccc2)c2ncn(C(C)C)c2n1 [SELICICLIB] |  | 18000 |  |  | 7000 |  |  |  |  |  |  |  |  |
| CC[C@]1(O)C[C@H]2CN(CCc3c([nH]c4ccccc34)[C@@](C(=O)OC)(c3cc4c(cc3OC)N(C=O)[C@H]3[C@@](O)(C(=O)OC)[C@H](OC(C)=O)[C@]5(CC)C=CCN6CC[C@]43[C@@H]65)C2)C1 [VINCRISTINE] |  |  |  | 500 |  | 650 |  |  |  |  |  |  |  |
| O=C1O[C@H]([C@@H](O)CO)C(O)=C1O [ASCORBIC ACID] |  |  |  |  |  |  |  |  |  |  | Active | 22100 |  |
| COC1=CC(=O)c2c(O)c3c(c(O)c2C1=O)C[C@H](C)OC3=O | 3000 | 2500 | 10000 | 2400 | 4000 | 14200 | 4000 | 2600 | 4000 | > 500 µg/mL | Active | 1900 |  |

Reference: ChEMBL document CHEMBL4431303, “Minor Pyranonaphthoquinones from the Apothecia of the Lichen Ophioparma ventosa” (J Nat Prod, 2016)
